# mIAP activ: mouse IAP activation; muIAP, CDP-Star luminescence, 30 min; active compounds read high; 1 = vehicle-only enzyme signal, 0 = enzyme-free wells; activation factor at 10 µM; 330,000 tested, 0.24% active; AID 2805;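 active = activation factor of at least 2 at 20 µM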
#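 Assay system: mouse IAP enzyme; reagent: chemiluminescent substrate CDP-Star; dosing: test compounds delivered from DMSO solution; schedule: 30 min at room temperature; measured by: luminescence from enzymatic CDP-Star hydrolysis; controls: DMSO-only wells and no-enzyme negative control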
# mIAP inh: blocks mouse intestinal alkaline phosphatase; purified mouse IAP, CDP-Star luminescence, 30 min; inhibition, % at 10 µM; 330,000 tested, 0.2% active;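 active = inhibition of at least 40% at 10 µM in the primary screen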;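 note: plate controls were DMSO with enzyme for no effect and no enzyme wells for full effect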
# bIAP inh: intestinal alkaline phosphatase (bovine) inhibition; purified bovine IAP, CDP-star luminescence, 30 min; 190,000 tested, under 10 active; inhibition, % at 20 µM; AID 1019;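 active = over 50% inhibition of intestinal alkaline phosphatase at 20 µM in the single-dose screen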
#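 System: purified bovine intestinal alkaline phosphatase (IAP) enzyme; Input: IAP diluted 1/65,000,000 in the well; Measured by: CDP-star luminescence signal; Compound dosing: 20 µM single dose; Incubation: 30 min reaction at room temperature.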
# hIAP block: blocks human intestinal alkaline phosphatase; AID 2544; inhibition, % at 10 µM; P09923; purified IAP, CDP-Star luminescence, 30 min; 330,000 tested, 0.12% active;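 active = inhibition reaching a set limit with compound at 10 µM in the primary screen, cut at about 35% in these data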;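 note: plate controls were DMSO wells with enzyme for no effect and no-enzyme buffer wells for full effect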
# Target sequence (P09923 whole entry, looked up): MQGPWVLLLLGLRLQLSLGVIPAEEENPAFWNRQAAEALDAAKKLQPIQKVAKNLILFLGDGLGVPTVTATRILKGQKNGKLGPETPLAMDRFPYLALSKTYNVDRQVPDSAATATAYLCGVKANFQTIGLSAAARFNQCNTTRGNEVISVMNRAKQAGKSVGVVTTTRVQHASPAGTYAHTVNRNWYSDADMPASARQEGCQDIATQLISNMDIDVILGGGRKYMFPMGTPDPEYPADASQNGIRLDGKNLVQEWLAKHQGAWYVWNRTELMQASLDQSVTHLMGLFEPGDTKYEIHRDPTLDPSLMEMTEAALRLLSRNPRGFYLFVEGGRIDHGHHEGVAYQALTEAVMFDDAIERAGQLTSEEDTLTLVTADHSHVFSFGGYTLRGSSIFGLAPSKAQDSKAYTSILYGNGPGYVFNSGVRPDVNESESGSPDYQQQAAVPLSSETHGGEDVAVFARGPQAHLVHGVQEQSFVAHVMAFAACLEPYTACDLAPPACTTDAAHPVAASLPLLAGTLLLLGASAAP
# hIAP act: increases human intestinal alkaline phosphatase activity | activation factor at 10 µM | purified human IAP, CDP-Star luminescence, 30 min; active compounds read high; 1 = vehicle-only enzyme, 0 = enzyme-free background | 330,000 tested, 0.16% active | P09923;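 active = activation factor of the enzyme at least 2-fold when tested at 20 µM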
# bIAP act: intestinal alkaline phosphatase (bovine) activation; activation factor at 20 µM; purified bovine IAP, CDP-star luminescence, 30 min; active compounds read high; fold of DMSO-control signal, blank-subtracted; AID 1016; 200,000 tested, 0.17% active;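 active = activation factor of 2 or more at 20 µM, a signal rise over negative controls twice the positive control's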
# mIAP inh confirm: mouse IAP inhibition confirmation | shares compounds with mIAP inh | purified mouse IAP, CDP-Star luminescence, 30 min | inhibition, % at 10 µM | AID 434971 | 11,000 tested, 4.7% active;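 active = inhibition of at least 40% at 10 µM in either of the two replicates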;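 note: plate controls were DMSO wells with enzyme for no effect and buffer wells lacking enzyme for full effect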
# The depositor's hits bear a star; i = inactive; nt = no result shown. Most compounds without a hit are left out; they make up all but 0.72% or so of the library.
SMILES,mIAP activ,mIAP inh,bIAP inh,hIAP block,hIAP act,bIAP act,mIAP inh confirm
CN1CCN(NC(=O)Nc2cc(Cl)cc(Cl)c2)CC1,2.43*,-142.7,nt,-21.0,1.21,nt,-119.7
CCn1c(CSc2nc3ccccc3s2)nnc1SCC(=O)c1ccc(O)c(O)c1,0.559,44.1*,9.4,0.8,0.992,0.9,46.6*
CCCNC(=O)c1n[nH]c2c1CC(C(C)(C)CC)CC2 (centres undefined),1.24,-24.1,nt,-38.0,1.38,nt,nt
CC(=O)NN1C(=O)/C(=C\c2ccc(O)cc2)SC1=S,0.725,27.5,nt,32.4,0.676,0.5,nt
COc1ccc(NC(=O)CSc2nc3ccccc3nc2N2CCCCC2)cc1,0.922,7.8,nt,16.7,0.833,nt,nt
COc1cccc(CNC(=O)CCC2CCCN(C(=O)c3cc(C)on3)C2)c1 (centres undefined),1.14,-13.5,-1.4,-5.1,1.05,1,nt
CCc1cccc(CC)c1NC(=O)CSc1nc2ccc(N3C(=O)C4C5C=CC(C5)C4C3=O)cc2s1 (centres undefined),1.03,-2.7,-7.5,-1.8,1.02,1.1,nt
O=c1c(O)cccc2cc(O)c(O)c(O)c12,0.392,60.8*,nt,-13.5,1.14,nt,74.4*
Cc1ccc(NC(=O)CCNS(=O)(=O)c2ccc3[nH]c(=O)oc3c2)cc1F,0.576,42.4*,nt,8.0,0.92,nt,50.9*
CC(=O)c1cccc(CN2CCC(n3nccc3NC(=O)CCCc3ccccc3)CC2)c1,1.1,-10.3,nt,-23.4,1.23,nt,nt
CC1(c2nnc(-c3ccccc3)o2)CC(c2c(Cl)cccc2Cl)=NO1 (centres undefined),1.05,-5.2,nt,8.9,0.911,nt,nt
O=C(NNC(=O)c1ccc(O)cc1O)c1ccc(-c2ccccc2)cc1,0.571,42.9*,nt,-41.6,1.42,nt,40.1*
O=C(NCC1CCN(Cc2ccccc2Cl)CC1)Nc1ccccc1F,1.97,-96.6,nt,-20.4,1.2,nt,nt
O=c1cc(Cc2ccccc2)[nH]c(=S)[nH]1,0.973,2.7,17.1,-5.5,1.05,0.8,nt
CC(C)CC(C(=O)Nc1cccc(O)c1)N1C(=O)c2ccccc2C1=O (centres undefined),0.935,6.5,nt,6.0,0.94,nt,nt
COc1ccccc1N1CCN(C(=O)c2oc3c(c2C)C(=O)CC(C)(C)C3)CC1,0.973,2.7,nt,-27.7,1.28,nt,nt
CC(N=Cc1cccc(O)c1O)c1ccccc1 (centres undefined),0.402,59.8*,16.6,19.9,0.801,0.8,67.4*
Cc1ccc(NC(=O)NC2CCCc3ccccc32)cc1 (centres undefined),1.55,-54.8,nt,3.6,0.964,nt,nt
CCOC(=O)CSc1nc2cc(C(=O)NCc3ccco3)ccc2c(=O)n1C1CCCCC1,0.936,6.4,10.6,0.6,0.994,0.9,nt
Cc1cc(O)c(Sc2ncn[nH]2)cc1NS(=O)(=O)c1ccc(Cl)cc1,0.533,46.7*,nt,-10.1,1.1,nt,43.5*
C#CCOCCOCCOCCNc1nc(N2CCN(C(=O)CCCCCCCCCCNC(=O)[C@@H](CCC(=O)O)n3cc(CCCCCN)nn3)CC2)nc(N2CCN(C(=O)CCCCCCCCCCNC(=O)[C@H]([C@@H](C)CC)n3cc(CCCCCN)nn3)CC2)n1,2.2*,-119.7,nt,-2.3,1.02,nt,-175.5
CC(=O)c1cccc(S(=O)(=O)N2CCCC(c3nc4c(nnn4Cc4ccc(C)cc4)c(=O)[nH]3)C2)c1 (centres undefined),0.934,6.6,nt,8.5,0.915,nt,nt
O=c1oc(/C=C/c2ccco2)nc2sc3c(c12)CCC3,0.373,62.7*,14.4,-10.1,1.1,0.9,61.9*
C/C=C/c1ccc(OCCn2nnc3ccccc32)c(OC)c1,0.97,3.0,nt,-0.6,1.01,nt,nt
O=C1/C(=C\c2ccc(O)cc2)SC(=S)N1/N=C/c1ccc(O)cc1,0.511,48.9*,nt,15.6,0.844,nt,57.1*
SMILES,mIAP activ,mIAP inh,bIAP inh,hIAP block,hIAP act,bIAP act,mIAP inh confirm
O=C(Nc1cccc2cccnc12)c1ccc2c(c1)OCCO2,1.01,-0.7,26.0,-13.3,1.13,0.7,nt
CN(C1CCCCC1)S(=O)(=O)c1ccc2c(c1)c(=O)c(C(=O)NCCN1CCCC1)cn2C,0.938,6.2,-2.8,6.1,0.939,1,nt
Cc1nc(S/C(=C/c2ccc(-c3ccc(C(=O)O)cc3)o2)C(=O)O)n[nH]1,0.548,45.2*,nt,-40.6,1.41,nt,44.9*
Cn1c(=O)c2c(nc(N/N=C/c3cccs3)n2C)n(C)c1=O,1.04,-3.6,nt,-14.7,1.15,nt,nt
O=C1/C(=C/c2cccc([N+](=O)[O-])c2)Oc2cc(O)ccc21,1.02,-2.0,nt,3.8,0.962,nt,nt
CC(C)C1Nc2ccc(S(N)(=O)=O)cc2C2C=CCC21 (centres undefined),0.519,48.1*,-3.0,9.5,0.905,1,44.9*
O=C(NNC(=O)c1nn(-c2ccc(F)cc2)ccc1=O)c1ccc(Cl)cc1,0.8,20.0,nt,12.9,0.871,nt,nt
CC(=O)NN1C(=O)/C(=C\c2ccc(Br)o2)SC1=S,0.398,60.2*,8.5,3.0,0.97,0.9,73.9*
CCn1cc(C(=O)NCC2CCCO2)c(=O)c2cc(S(=O)(=O)N3CCCCCC3)ccc21 (centres undefined),0.998,0.2,-8.7,-1.4,1.01,1.1,nt
O=C(NNC(=O)c1cc2cc(Br)ccc2oc1=O)c1ccc(O)cc1O,0.233,76.7*,30.7,-5.0,1.05,0.7,81.7*
NS(=O)(=O)c1ccc(-c2ccc(/C=C3\NC(=S)NC3=O)o2)cc1,0.103,89.7*,nt,-1.0,1.01,nt,76.9*
COc1ccc(NC(=O)Nc2ccc3c(c2)C(=O)N([C@H](C)CO)C[C@H](C)[C@@H](CN(C)S(=O)(=O)c2cccs2)O3)cc1,2.75*,-174.8,nt,-3.8,1.04,nt,-110.1
CC(NC(=O)Nc1ccc(Cl)cc1)c1ccccc1 (centres undefined),3.28*,-228.4,nt,12.0,0.88,nt,-110.7
Cc1cc(-c2ccc(N=Nc3c(S(=O)(=O)O)cc4cc(S(=O)(=O)O)cc(N)c4c3O)c(C)c2)ccc1N=Nc1c(S(=O)(=O)O)cc2cc(S(=O)(=O)O)cc(N)c2c1O,0.233,76.7*,nt,28.4,0.716,nt,83.1*
Cc1ccc(N2CC(C(=O)Nc3cc(C)on3)CC2=O)cc1 (centres undefined),1.08,-8.0,6.3,10.5,0.895,0.9,nt
CCOc1cc(/C=C2\SC(=S)N(Nc3ccccc3)C2=O)ccc1O,0.564,43.6*,5.9,-12.5,1.12,0.9,47.2*
